Variants at the floor of the assay were thinned out.
B1: tRNA (parent)
chain: GUUCCGUUGGCGUAAUGGUAACGCGUCUCCCUCCUAAGGAGAAGACUGCGGGUUCGAGUCCCGUACGGAACG

Variants of: B1
Assay: yeast fitness relative to wild type (ratio to wild type); higher = fitter; tRNA-Arg(CCU), competitive growth, 37 C, YPD
Summary of the method: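 The tRNA-Arg(CCU) gene variants were made by chemical synthesis with a 3% per-site mutation rate at 69 sites and inserted at the native genomic locus of Saccharomyces cerevisiae. After pooling, the strains were competed in YPD at 37°C for 24 hours in six parallel replicates. Gene amplicons from the start population and each end population were read by 100-nucleotide paired-end sequencing, and Darwinian fitness relative to wild type was taken from genotype frequency changes. Genotypes needed ≥ 100 starting reads, and estimates < 0.5 were set to 0.5.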

Question: For U3A C33U, which yeast fitness is on record?
Answer: 0.791

Question: Which yeast fitness does the source give for A36C A37G here?
Answer: 0.611

Question: For U7C C22G A40U A69C, which yeast fitness is on record?
Answer: 0.574

Question: With A20G C55G C61U as the variant, how does the yeast fitness read?
Answer: 0.534

Question: For C24G A37U A42G, which yeast fitness is on record?
Answer: ≤ 0.5

Question: With C29G C49U G58C as the variant, how does the yeast fitness read?
Answer: 0.558

Question: Which yeast fitness does the source give for G18C C22A here?
Answer: 0.582

Question: With G12A A15U G17A as the variant, how does the yeast fitness read?
Answer: ≤ 0.5

Question: For C5G G41C A45U, which yeast fitness is on record?
Answer: 0.583

Question: With C4G U26A as the variant, how does the yeast fitness read?
Answer: 0.796

Question: Which yeast fitness does the source give for G25C C34G A57G here?
Answer: ≤ 0.5

Question: With G9A C11U C29G as the variant, how does the yeast fitness read?
Answer: 0.609

Question: For U3C A15C G17C C24A C31U U35C G68A, which yeast fitness is on record?
Answer: ≤ 0.5

Question: For C11U A14C A37C, which yeast fitness is on record?
Answer: 0.544

Question: Which yeast fitness does the source give for A14G C27A U54G here?
Answer: ≤ 0.5

Question: Which yeast fitness does the source give for G9A G56A C62U G67A here?
Answer: 0.525

Question: With A15U U64C A65G as the variant, how does the yeast fitness read?
Answer: 0.528

Question: With U2G C22U C24G A69C as the variant, how does the yeast fitness read?
Answer: 0.579

Question: Which yeast fitness does the source give for U3A A14U A42U C55A here?
Answer: ≤ 0.5

Question: Which yeast fitness does the source give for A15G A36U here?
Answer: 0.679

Question: Which yeast fitness does the source give for G9A C31G A65C here?
Answer: ≤ 0.5

Question: Which yeast fitness does the source give for U3A C5A G17A C22U C66U here?
Answer: 0.531

Question: With A21C U26C A57U as the variant, how does the yeast fitness read?
Answer: ≤ 0.5

Question: Which yeast fitness does the source give for A15C C29A C66U here?
Answer: ≤ 0.5

Question: For A21C C27U C61G, which yeast fitness is on record?
Answer: 0.534

Question: For U28A G56C, which yeast fitness is on record?
Answer: ≤ 0.5

Question: Which yeast fitness does the source give for C30A C33A here?
Answer: 0.652

Question: With A36C A40U C46A G68C as the variant, how does the yeast fitness read?
Answer: 0.584

Question: Which yeast fitness does the source give for G39A A42G U59A here?
Answer: ≤ 0.5

Question: For C22G C24G C27A C60G, which yeast fitness is on record?
Answer: 0.521

Question: Which yeast fitness does the source give for A20G U35C A70U here?
Answer: 0.629

Question: Which yeast fitness does the source give for A20C A57G G63A here?
Answer: 0.558

Question: With C31A G38C A43C C46G as the variant, how does the yeast fitness read?
Answer: 0.672

Question: With U16G A42G G48A as the variant, how does the yeast fitness read?
Answer: ≤ 0.5

Question: For C4U C30A A43G, which yeast fitness is on record?
Answer: 0.728

Question: With C31G G56A as the variant, how does the yeast fitness read?
Answer: 0.98

Question: For A20U G25C U35C C60G, which yeast fitness is on record?
Answer: ≤ 0.5

Question: For G6C A70U, which yeast fitness is on record?
Answer: 0.823

Question: For C33A A36C A43U C46G C62G A69U, which yeast fitness is on record?
Answer: ≤ 0.5

Question: With C11A A14G A43C A57G U59C A70G as the variant, how does the yeast fitness read?
Answer: 0.542

Question: Which yeast fitness does the source give for C4A A20G G44C A45G here?
Answer: 0.506

Question: Which yeast fitness does the source give for U3A C4A U8C C29G A37C C62U A70U here?
Answer: ≤ 0.5

Question: Which yeast fitness does the source give for U28A G51C A57C here?
Answer: 0.53

Question: With U26A C33A C34G as the variant, how does the yeast fitness read?
Answer: 0.644

Question: Which yeast fitness does the source give for U7G A14G C22U G38A C55A G67A here?
Answer: ≤ 0.5

Question: Which yeast fitness does the source give for A14G G25A G44C here?
Answer: 0.782

Question: For C11A A14G A20U C22G C24U G48C G52A, which yeast fitness is on record?
Answer: 0.57

Question: With U2G G52C C61G as the variant, how does the yeast fitness read?
Answer: ≤ 0.5

Question: With U7C C60U as the variant, how does the yeast fitness read?
Answer: 0.785

Question: For C11A G12A C66A, which yeast fitness is on record?
Answer: ≤ 0.5

Question: Which yeast fitness does the source give for G6C U7C A21U G44A here?
Answer: ≤ 0.5

Question: For G38A G56A A70U, which yeast fitness is on record?
Answer: 0.7

Question: Which yeast fitness does the source give for C30G C46G G52C G68C here?
Answer: ≤ 0.5

Question: Which yeast fitness does the source give for U2C G25A G52A here?
Answer: ≤ 0.5

Question: For C31G A40G A45C U47C U53A A70U, which yeast fitness is on record?
Answer: ≤ 0.5

Question: For U28A C29G C31U A69U, which yeast fitness is on record?
Answer: ≤ 0.5

Question: For G9C C49U A65U, which yeast fitness is on record?
Answer: 0.52

Question: Which yeast fitness does the source give for A40G G48A G63A here?
Answer: 0.774

Question: With C31A A43C as the variant, how does the yeast fitness read?
Answer: 0.832

Question: For U19A C27U C55U, which yeast fitness is on record?
Answer: 0.572

Question: For G10C C24G U28C A37G U47A, which yeast fitness is on record?
Answer: ≤ 0.5

Question: Which yeast fitness does the source give for C4G G10C U35C G38U C46G here?
Answer: ≤ 0.5

Question: With A20G A43C A57U as the variant, how does the yeast fitness read?
Answer: 0.538

Question: Which yeast fitness does the source give for C11A C24G C30G here?
Answer: 0.599

Question: Which yeast fitness does the source give for U16C C30G here?
Answer: 0.708

Question: For C4U G10A C22G, which yeast fitness is on record?
Answer: 0.642

Question: With G10A A45G C46G U54G A70C as the variant, how does the yeast fitness read?
Answer: 0.532

Question: Which yeast fitness does the source give for C24G C27U C33U G50C here?
Answer: ≤ 0.5

Question: For A15U C24G C30U A57U, which yeast fitness is on record?
Answer: 0.832

Question: Which yeast fitness does the source give for U3A C31G G67U here?
Answer: 0.542

Question: With C11A C30G C34G as the variant, how does the yeast fitness read?
Answer: 0.579

Question: For A57U U59G C66U, which yeast fitness is on record?
Answer: ≤ 0.5

Question: With C5A U26C as the variant, how does the yeast fitness read?
Answer: 0.954

Question: For G12C A14G G25A G41C C61U G67A, which yeast fitness is on record?
Answer: 0.573

Question: With A20U A43G A70U as the variant, how does the yeast fitness read?
Answer: 0.661

Question: Which yeast fitness does the source give for U13C G51C C66A here?
Answer: ≤ 0.5

Question: For C22G C29G C33U A42G G50A C66U, which yeast fitness is on record?
Answer: ≤ 0.5

Question: For U13A A15G C27U A57G, which yeast fitness is on record?
Answer: ≤ 0.5

Question: Which yeast fitness does the source give for C4A C24A A42G here?
Answer: 0.603

Question: For A20C G56U, which yeast fitness is on record?
Answer: 0.765

Question: For U26C G68U, which yeast fitness is on record?
Answer: 0.821

Question: Which yeast fitness does the source give for C4A C33U A37G here?
Answer: ≤ 0.5

Question: For C5G U19G C22U A43C G51A, which yeast fitness is on record?
Answer: ≤ 0.5

Source: the RNAGym collection of RNA variant scans (doi:10.1126/science.aae0568)
